Assay results gathered from unrelated publications.
Lines come from different studies, so protocols differ.
Mapk1: Mitogen-activated protein kinase 1 (Mapk1, Mus musculus, UniProt P63085)
PARP3: Protein mono-ADP-ribosyltransferase PARP3 (PARP3, Homo sapiens, UniProt Q9Y6F1)
ADRA1B: Alpha-1B adrenergic receptor (ADRA1B, Homo sapiens, UniProt P35368)

| Structure (SMILES) | target | observed | action | technique | cell line | concentration | inhibition [%] |
| --- | --- | --- | --- | --- | --- | --- | --- |
| O=C1C=Cc2occ(C(=O)c3ccccc3)c2C1=O | Interstitial collagenase (MMP1, Homo sapiens, UniProt P03956) | enzyme activity | inhibitor |  |  | 100 µM | ≤ 0 |
| CCN(CC)CCNC(=O)c1c(C)[nH]c(/C=C2\C(=O)Nc3ccc(F)cc32)c1C | Mapk1 | enzyme activity | inhibitor |  |  | 0.3 µM | -16 |
| Cn1cnc(Br)c1C1=CN(c2ncnc3[nH]cnc23)CCS1 | Myosin-IIIa (MYO3A, Homo sapiens, UniProt Q8NEV4) | enzyme activity | inhibitor | radiometric |  | 50 nM | 19.3 |
| O=C1NCCCc2ccc(F)cc21 | PARP3 | enzyme activity | inhibitor |  |  | 10 µM | 63 |
| O=C(c1ccc(Cl)cc1)N(Cc1ccccc1)C1CCCCC1 | ADRA1B | cell-free assay |  |  |  | 10 µM | 11.3 |
| O=C1CCCc2c(O)cccc2N1 | PARP3 | enzyme activity | inhibitor |  |  | 10 µM | 0 |
| Oc1cccc(Nc2nc(-c3ccc(F)cc3F)cs2)c1 | ADRA1B | cell-free assay |  |  |  | 10 µM | 16.4 |
| CN(C)C1CCN(CC#Cc2nn(C3CCCC3)c3nc(NCc4ccccc4)ncc23)C1 (stereo not shown) | Interleukin-1 receptor-associated kinase 1 (IRAK1, Homo sapiens, UniProt P51617) | enzyme activity | inhibitor | FRET |  | 1 µM | 13 |
| CCN(CC)c1ccc(C2Nc3ccc(C(=O)c4ccccc4)cc3NC3=C2C(=O)CC(C)(C)C3)cc1 (stereo not shown) | ADRA1B | ligand displacement |  | radioligand |  | 10 µM | -5 |
| O=C1NCCCc2c(O)cccc21 | PARP3 | enzyme activity | inhibitor |  |  | 10 µM | 20 |
| CNC(=O)c1cc2c(Oc3ccc(NC(=O)C4(C(=O)Nc5ccc(F)cc5)CC4)cc3)ccnc2cc1OC | Hepatocyte growth factor receptor (MET, Homo sapiens, UniProt P08581) | enzyme activity | inhibitor | radiometric |  | 1 µM | 99 |
| CC/C(=N\NC(=O)NCc1cccc(O)c1)c1ccc(O)c(C)c1O | cAMP-dependent protein kinase catalytic subunit gamma (PRKACG, Homo sapiens, UniProt P22612) | enzyme activity | inhibitor |  |  | 0.1 µM | 91 |
| CCN(c1cc(C#CCN2CCOCC2)cc(C(=O)NCc2c(C)cc(C)[nH]c2=O)c1C)[C@H]1CC[C@H](N(C)CCOC)CC1 | Histone-lysine N-methyltransferase NSD3 (NSD3, Homo sapiens, UniProt Q9BZ95) | enzyme activity | inhibitor |  |  | 1 µM | 16 |
| Cc1ccc(Nc2nccc(N(C)c3ccc4c(C)n(C)nc4c3)n2)cc1S(N)(=O)=O | Mapk1 | enzyme activity | inhibitor |  |  | 0.3 µM | -2 |
| Ic1cccc2cnccc12 | ADP-ribosyl cyclase/cyclic ADP-ribose hydrolase 1 (CD38, Homo sapiens, UniProt P28907) | enzyme activity | inhibitor |  |  | 10 µM | 0 |
| COc1ccc2c(c1)C(CC(=O)O)=C/C2=C\c1ccc(SC)cc1 | Prostaglandin G/H synthase 2 (Ptgs2, Mus musculus, UniProt Q05769) | enzyme activity | inhibitor |  |  | 4 µM | 8 |
| CCCNc1nc2ccccc2n1Cc1ccc(Cl)cc1 | ADRA1B | ligand displacement |  |  |  | 10 µM | 16.1 |
| O=C1CCNC(=O)c2cc(Cl)c(Cl)cc21 | PARP3 | enzyme activity | inhibitor |  |  | 10 µM | 85 |
| CCN1CCN(Cc2ccc(NC(=O)c3ccc(C)c(Oc4ccnc5[nH]ccc45)c3)cc2C(F)(F)F)CC1 | Microtubule-associated serine/threonine-protein kinase 4 (MAST4, Homo sapiens, UniProt O15021) | target engagement in cells | inhibitor | chemoproteomics | Huh-7 | 10 µM | -28.8 |
